Bioassay records: PubChem BioAssay, several laboratories
FXIa inh – blocks human coagulation factor XIa protease activity; P03951; purified FXIa, Boc-Glu-Ala-Arg-AMC fluorogenic substrate; inhibition, % at 5 µM; 220,000 compounds, 0.14% hits; AID 798;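 active = inhibition of at least 40%; inactive = inhibition below 40%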;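 also: fluorescence of freed AMC excited at 355 nm; 0% = enzyme without compound and 100% = no enzyme blank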
CTSL1 counter – blocks F. hepatica cathepsin L1 in PFM18AAP counter-screen. recombinant F. hepatica cathepsin L1, Z-Leu-Arg-MCA fluorescence. inhibition, % at 5.96 µM. 300,000 compounds, 0.49% hits;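 active = inhibition above the mean of all tested compounds plus 3 SD, set per screening campaign, cut at about 17% in these data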;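 also: 0% = plate median of test compound wells and 100% = 1 µM Z-Phe-Ala-diazomethylketone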
thrombin 1536 – inhibitors of human thrombin; AID 1046; alpha-thrombin, Boc-VPR-AMC fluorogenic substrate cleavage; 220,000 compounds, 0.26% hits; inhibition, % at 5 µM; P00734;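 active = inhibition at or above 40%; inactive = inhibition below 40%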;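 also: 0% = enzyme with no compound and 100% = wells without enzyme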
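System – human alpha-thrombin protein · Reagent – Boc-VPR-AMC substrate, 15 µM final · Compound – 5 µM single dose in 0.2% DMSO · Schedule – reaction at room temperature · Technique – AMC fluorescence at 355 nm excitation and 460 nm emission · Read-out basis – % inhibition relative to enzyme controls and enzyme-free blanks · Control set – no-compound enzyme wells and no-enzyme blanks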
Rce1 inhib – inhibitors of yeast Ras-converting enzyme; 290,000 compounds, 0.27% hits; AID 2563; Q03530; calls only; yeast membranes, quenched prenylated peptide cleavage fluorescence;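 active = fall in fluorescence gain of 50% or more versus controls, with final raw signal at or below 3038400; inconclusive = same 50% fall but final raw signal above 3038400; inactive = fall in fluorescence gain under 50%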;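 also: plate controls were neutral control wells for no effect and wells lacking membranes for full effect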
Target sequence (Q03530 whole entry, looked up): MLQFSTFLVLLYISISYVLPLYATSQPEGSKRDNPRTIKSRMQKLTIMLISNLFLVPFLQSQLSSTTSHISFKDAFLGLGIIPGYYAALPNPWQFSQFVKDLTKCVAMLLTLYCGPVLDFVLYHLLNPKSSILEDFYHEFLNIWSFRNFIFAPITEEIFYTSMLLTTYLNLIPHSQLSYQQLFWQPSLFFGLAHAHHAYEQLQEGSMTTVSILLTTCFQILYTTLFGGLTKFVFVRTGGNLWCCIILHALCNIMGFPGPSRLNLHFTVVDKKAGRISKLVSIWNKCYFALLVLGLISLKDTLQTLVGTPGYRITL
FXIIa inh – inhibitors of human coagulation factor XIIa | purified FXIIa, Boc-QGR-AMC fluorogenic substrate, 2 h | inhibition, % at 5 µM | 220,000 compounds, 0.3% hits | AID 800; in the data active = inhibition above about 40%;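 also: 0% = enzyme with no compound and 100% = blank without enzyme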
KLK5 inh – blocks human kallikrein 5 protease activity. 210,000 compounds, 0.59% hits. recombinant hK5, fluorogenic AMC substrate cleavage. inhibition, % at 5 µM. Q9Y337;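 active = inhibition of 40% or more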;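 also: 0% = enzyme controls without compound and 100% = no-enzyme blanks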
Target sequence (Q9Y337 67-293 limits assumed): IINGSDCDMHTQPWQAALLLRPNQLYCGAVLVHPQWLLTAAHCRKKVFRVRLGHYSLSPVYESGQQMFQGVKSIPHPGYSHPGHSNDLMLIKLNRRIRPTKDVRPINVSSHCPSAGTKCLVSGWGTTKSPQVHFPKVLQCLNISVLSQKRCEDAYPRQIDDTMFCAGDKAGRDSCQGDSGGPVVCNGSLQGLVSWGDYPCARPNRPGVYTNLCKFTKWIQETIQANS
An asterisk follows results filed as active; i = inactive; ? = inconclusive; · = no result shown; + = active, no number. A selection: hits, their analogues and other compounds. The true share with any hit is near 1.4%.

SMILES	FXIa inh	CTSL1 counter	thrombin 1536	Rce1 inhib	FXIIa inh	KLK5 inh
COCCn1c(=S)[nH]c2cc(C(=O)NCCc3ccccc3)ccc2c1=O	·	1	·	i	·	·
COCc1ccc(CN2CCC(n3nccc3NC(=O)CCOc3ccccc3)CC2)o1	·	-1	·	i	·	·
CC1=NN(c2ccccc2)C(=O)/C1=C/c1cccs1	8	-3	-2	i	26	-12
CC(=O)c1c(NCCc2ccccc2)nc(=S)n(-c2ccccc2)c1C	-6	-1	-16	i	10	0
Cc1ccc(S(=O)(=O)NNC(=O)c2ccc3ccccc3n2)cc1	·	1	·	i	·	·
CCOC(=O)C1(CCOc2ccccc2)CCN(Cc2cccc3nonc23)CC1	2	6	·	i	8	1
O=C(Nc1ccc(N2CCOCC2)cc1)c1cnsn1	2	·	13	i	6	51*
COc1ccc(C2=NC(CO)(CO)CO2)cc1	-4	-8	-9	·	-1	-2
COc1ccc(-c2cc(C(F)(F)F)nc(SCC(=O)N(C)Cc3cn(C)nc3C)n2)cc1OC	-4	-1	-10	+	5	-19
COc1ccc(OC)c(C2CC(=O)N3CN(c4ccccc4)CSC3=C2C#N)c1 (stereo unspecified)	-3	4	-9	i	6	-20
O=C(CCN1C(=O)C2C3C=CC(C3)C2C1=O)NC1CCCc2ccccc21 (stereo unspecified)	13	4	14	i	23	53*
COc1ccc(NC(=O)CS(=O)CC(=O)Nc2cccnc2)cc1 (stereo unspecified)	·	0	·	i	·	·
O=C(CSCc1ccccc1)Nc1ccc2c(c1)OCO2	-7	-7	-2	i	-3	-16
CC(=O)N1CCN(S(=O)(=O)c2ccc(Cl)cc2F)CC1	9	2	-5	i	8	-4
Cc1ccc(-c2ccc(/C=C/C(=O)c3ccccc3)o2)cc1	8	41*	0	i	12	-6
COc1ccc(CC(=O)n2nc(-c3ccc(Cl)cc3)nc2NCc2ccco2)cc1	3	5	29	·	24	-3
CN(Cc1ccccc1)CC(O)COc1ccc(CNCc2nccn2C)cc1 (stereo unspecified)	3	18*	14	i	14	15
O=[N+]([O-])c1ccccc1S(=O)(=O)Nc1ccn(Cc2c(F)cccc2Cl)n1	·	1	·	·	·	·
Cc1cccn2c(=O)c3cc(C(=O)NCc4cccnc4)c(=N)n(CC4CCCO4)c3nc12 (stereo unspecified)	·	4	·	?	·	·
CC(NC(=O)c1ccco1)C(=O)OC(C)C(=O)NCc1ccccc1 (stereo unspecified)	33	4	0	i	24	41*
Cn1cc(Br)c(C(=O)N/N=C/c2cc3c(cc2Cl)OCO3)n1	·	·	·	i	·	·
CN(C)c1nc(C#N)nc(N2CCOCC2)n1	4	53*	-5	i	12	6
CCOC(=O)CN(C#N)c1nc(C)cc(C)n1	5	19*	1	i	20	-1
O=C(/C=C/c1ccccc1Cl)NC1CCS(=O)(=O)C1 (stereo unspecified)	-4	42*	-7	i	4	0
Cc1nnc(NC(=O)c2oc3ccccc3c2C)s1	·	2	·	i	·	·
SMILES	FXIa inh	CTSL1 counter	thrombin 1536	Rce1 inhib	FXIIa inh	KLK5 inh
CCOCCCNS(=O)(=O)c1ccc(NC(=O)c2ccc(OC)c([N+](=O)[O-])c2)cc1	42*	-1	12	i	19	37
COc1ccc2c(c1)[nH]c1c(N3CCN(Cc4ccc5c(c4)OCO5)CC3)ncnc12	4	6	-3	i	13	-9
Cc1ccc2scc(CN3CCCC3)c2c1	·	-3	·	i	·	·
COc1ccc(NCC(=O)Nc2cc(S(=O)(=O)N3CCOCC3)ccc2N2CCOCC2)c(OC)c1	42*	-1	17	i	35	24
CCN(Cc1ccccc1)c1ccc(/C=N/NC(=S)NC(C)C)cc1	2	5	-4	i	9	-3
COc1ccccc1-n1c(=O)[nH]c2c(C(N)=O)nc(CC(C)C)nc21	4	21*	0	i	13	-14
CCOC(=O)CNc1nc(C#N)nc(N2CCOCC2)n1	5	23*	1	i	17	6
COc1cc2nc(=S)n3[nH]c(COc4ccccc4C)nc3c2cc1OC	12	0	17	i	19	45*
N#C/C(=C\c1ccc(O)c(Br)c1)C(=O)NCc1ccccc1	-1	22*	6	i	7	-3
C=C(C)CN=c1scc(C)n1/N=C/c1ccco1	4	5	9	i	10	43*
N#CCc1nn(Cc2ccc(F)cc2)c(=O)c2ccccc12	·	-7	·	i	·	·
CCOC(=O)c1c(-c2ccc(C)o2)csc1NC(=O)COC(=O)c1ccc(NC(N)=O)cc1	1	19*	-4	i	7	3
O=C(NC1(O)C(=O)c2ccccc2C1=O)c1ccc(C(F)(F)F)cc1	1	57*	4	i	15	0
Cc1occc1C(=O)NNC(=O)c1ccccc1Br	16	0	8	i	21	46*
CCc1nnc(NC(=O)c2ccc(NS(=O)(=O)c3ccccc3)cc2)s1	3	1	-3	+	0	-16
O=C(NCc1ccncc1)c1ccc(Br)o1	35	0	0	i	41*	3
Cc1ccc(C(=O)c2c3ccc(C(F)(F)F)cc3[n+]([O-])n2CCC(N)=O)cc1	·	-2	·	i	·	·
OCCNC(=S)Nc1ccc2nsnc2c1	-5	112*	1	i	5	-12
CNC(=O)/C(C#N)=C/c1cc(C)n(-c2ccc(N3CCOCC3)cc2)c1C	-9	4	-7	i	2	44*
CC(=O)Oc1ccc(/C=C2/CCc3ccccc3C2=O)cc1	1	-3	-9	i	8	-7
Cc1ccccc1/C=N/N1CCN(c2ccccc2)CC1	9	5	1	i	13	-11
Cc1nc2scc(C)n2c(=O)c1S(=O)(=O)NCC1CCN(Cc2ccc(F)cc2)CC1	·	-6	·	i	·	·
CSc1ccc(S(=O)(=O)N2CCC(C(=O)NC3CC3)CC2)cc1	·	-5	·	i	·	·
Cc1ccc2nc(-c3ccncc3)cc(-c3ccccc3)c2c1	3	0	5	i	21	-10
CCOC(=O)c1c(C)oc(NC(=O)CCl)c1C(=O)OCC	27	84*	4	i	20	10
O=C(Nc1ccncc1)c1cccc(S(=O)(=O)N2CCc3ccccc32)c1	·	17*	·	i	·	·
CC1CN(CCCCOc2ccc3ccccc3c2)CC(C)O1 (stereo unspecified)	9	19*	-6	i	9	-2
Cc1ccc(C(C[N+](=O)[O-])c2c(C)[nH]n(-c3ccccc3)c2=O)cc1 (stereo unspecified)	4	31*	-2	i	13	-17
COc1ccccc1-c1cc(C(F)(F)F)nc(S(=O)(=O)CCCC(=O)NC(C)C)n1	-10	-2	0	i	0	-3
O=C1N=C(N2CCN(c3ccccc3)CC2)S/C1=C/c1cccs1	8	5	-6	i	10	2
